Test results published in ChEMBL document CHEMBL1121844, “Synthesis and preliminary antitumor evaluation of 5-iminodoxorubicin” (1981).
Each block holds one molecule with its values, some of them ahead of it.

How the values were obtained:
Format in all cases: functional
Mus musculus [1] = experiment: Compound was evaluated for antitumor activity in mice injected intraperitoneal with leukemia P-388 cells, treated on days 5, 9, and 13th day at 4 mg/kg
Method in brief: (§1)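 Mice received leukemia P-388 cells intraperitoneally on day 0. The specified dose was then given ip on days 5, 9 and 13. Read-out was % T/C, the survival time of treated mice relative to untreated controls. A T/C of 120% or more was defined as active.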

Mus musculus [2] = experiment: Compound was evaluated for antitumor activity in mice injected intraperitoneal with leukemia P-388 cells, treated on days 5, 9, and 13th day at 2 mg/kg; method in brief: as §1
L1210 [3] = experiment: Dose required to inhibit the DNA synthesis in leukemia L1210 cells; settings: Mus musculus, read-out: ED50 (the source's name)
Mus musculus [4] = experiment: Compound was evaluated for antitumor activity in mice injected intraperitoneal with leukemia P-388 cells, treated on days 5, 9, and 13th day at 8 mg/kg; method in brief: as §1
Rattus norvegicus = organism: Rattus norvegicus; experiment: Compound was evaluated for augmentation of rat liver microsomal oxygen consumption relative to doxorubicin
Mus musculus [5] = experiment: Compound was evaluated for antitumor activity in mice injected intraperitoneal with leukemia P-388 cells, treated on days 5, 9, and 13 th day at 16 mg/kg; method in brief: as §1
L1210 [6] = experiment: Dose required to inhibit the RNA synthesis in leukemia L1210 cells; settings: Mus musculus, read-out: ED50 (the source's name)
Mus musculus [7] = experiment: Compound was evaluated for antitumor activity in mice injected intraperitoneal with leukemia P-388 cells, treated on days 5, 9, and 13th day at 3.24 mg/kg; method in brief: as §1
Mus musculus [8] = experiment: Compound was evaluated for antitumor activity in mice injected intraperitoneal with leukemia P-388 cells, treated on days 5, 9, and 13th day at 1.5 mg/kg; method in brief: as §1
Mus musculus [9] = experiment: Compound was evaluated for antitumor activity in mice injected intraperitoneal with leukemia P-388 cells, treated on days 5, 9, and 13 th day at 24 mg/kg; method in brief: as §1
Mus musculus [10] = experiment: Compound was evaluated for antitumor activity in mice injected intraperitoneal with leukemia P-388 cells, treated on days 5, 9, and 13th day at 9 mg/kg; method in brief: as §1
Mus musculus [11] = experiment: Compound was evaluated for antitumor activity in mice injected intraperitoneal with leukemia P-388 cells, treated on days 5, 9, and 13th day at 12 mg/kg; method in brief: as §1
Mus musculus [12] = experiment: Compound was evaluated for antitumor activity in mice injected intraperitoneal with leukemia P-388 cells, treated on days 5, 9, and 13th day at 3 mg/kg; method in brief: as §1
Nucleic Acid = experiment: Thermal denaturation for stabilization of helical DNA by the compound
Mus musculus [13] = experiment: Compound was evaluated for antitumor activity in mice injected intraperitoneal with leukemia P-388 cells, treated on days 5, 9, and 13th day at 16 mg/kg; method in brief: as §1
Mus musculus [14] = experiment: Compound was evaluated for antitumor activity in mice injected intraperitoneal with leukemia P-388 cells, treated on days 5, 9, and 13th day at 3.46 mg/kg; method in brief: as §1
Mus musculus [15] = experiment: Compound was evaluated for antitumor activity in mice injected intraperitoneal with leukemia P-388 cells, treated on days 5, 9, and 13th day at 1.94 mg/kg; method in brief: as §1
Mus musculus [16] = experiment: Compound was evaluated for antitumor activity in mice injected intraperitoneal with leukemia P-388 cells, treated on days 5, 9, and 13th day at 9.6 mg/kg; method in brief: as §1
Mus musculus [17] = experiment: Compound was evaluated for antitumor activity in mice injected intraperitoneal with leukemia P-388 cells, treated on days 5, 9, and 13th day at 6 mg/kg; method in brief: as §1
Mus musculus [18] = experiment: Compound was evaluated for antitumor activity in mice injected intraperitoneal with leukemia P-388 cells, treated on days 5, 9, and 13th day at 5.4 mg/kg; method in brief: as §1
Mus musculus [19] = experiment: Compound was evaluated for antitumor activity in mice injected intraperitoneal with leukemia P-388 cells, treated on days 5, 9, and 13th day at 5.76 mg/kg; method in brief: as §1
Mus musculus [20] = experiment: Compound was evaluated for antitumor activity in mice injected intraperitoneal with leukemia P-388 cells, treated on days 5, 9, and 13 th day at 1 mg/kg; method in brief: as §1
Mus musculus [21] = experiment: Compound was evaluated for antitumor activity in mice injected intraperitoneal with leukemia P-388 cells, treated on days 5, 9, and 13 th day at 4 mg/kg; method in brief: as §1
Mus musculus [22] = experiment: Compound was evaluated for antitumor activity in mice injected intraperitoneal with leukemia P-388 cells, treated on days 5, 9, and 13 th day at 2 mg/kg; method in brief: as §1
Mus musculus [23] = experiment: Compound was evaluated for antitumor activity in mice injected intraperitoneal with leukemia P-388 cells, treated on days 5, 9, and 13 th day at 8 mg/kg; method in brief: as §1
Mus musculus [24] = experiment: Compound was evaluated for antitumor activity in mice injected intraperitoneal with leukemia P-388 cells, treated on days 5, 9, and 13th day at 25 mg/kg; method in brief: as §1
Mus musculus [25] = experiment: Compound was evaluated for antitumor activity in mice injected intraperitoneal with leukemia P-388 cells, treated on days 5, 9, and 13th day at 12.5 mg/kg; method in brief: as §1
Mus musculus [26] = experiment: Compound was evaluated for antitumor activity in mice injected intraperitoneal with leukemia P-388 cells, treated on days 5, 9, and 13th day at 6.25 mg/kg; method in brief: as §1
Mus musculus [27] = experiment: Compound was evaluated for antitumor activity in mice injected intraperitoneal with leukemia P-388 cells, treated on days 5, 9, and 13 th day at 50 mg/kg; method in brief: as §1

- EC50 (L1210 [3]): 1 µM
- EC50 (L1210 [6]): 0.3 µM
Structure (SMILES): COc1cccc2c1C(=O)c1c(O)c3c(c(O)c1C2=O)C[C@@](O)(C(C)=O)C[C@@H]3O[C@H]1C[C@H](N)[C@H](O)[C@H](C)O1.Cl [DAUNORUBICIN HYDROCHLORIDE]
- T/C (Mus musculus [1]): 126%
- T/C (Mus musculus [2]): 123%
- T/C (Mus musculus [4]): 129%
- Augmentation (Rattus norvegicus): 109%
- T/C (Mus musculus [5]): 123%

- EC50 (L1210 [3]): 1.6 µM
- EC50 (L1210 [6]): 1.3 µM
Structure (SMILES): COc1cccc2c1C(=N)c1c(O)c3c(c(O)c1C2=O)C[C@@](O)(C(C)=O)C[C@@H]3OC1CC(N)C(O)C(C)O1.Cl (stereo partly specified)
- T/C (Mus musculus [7]): 150%
- T/C (Mus musculus [8]): 126%
- T/C (Mus musculus [9]): 126%
- T/C (Mus musculus [10]): 157%
- T/C (Mus musculus [11]): 116%
- T/C (Mus musculus [12]): 130%
- ΔTm (Nucleic Acid): 6.2 °C
- T/C (Mus musculus [13]): 140%
- T/C (Mus musculus [14]): 177%
- Augmentation (Rattus norvegicus): 8.2%
- T/C (Mus musculus [15]): 137%
- T/C (Mus musculus [16]): 180%
- T/C (Mus musculus [17]): 124%
- T/C (Mus musculus [18]): 161%
- T/C (Mus musculus [19]): 186%

- EC50 (L1210 [3]): 1.5 µM
- EC50 (L1210 [6]): 0.7 µM
Structure (SMILES): COc1cccc2c1C(=O)c1c(O)c3c(c(O)c1C2=O)C[C@@](O)(C(=O)CO)C[C@@H]3O[C@H]1C[C@H](N)[C@H](O)[C@H](C)O1.Cl [DOXORUBICIN HYDROCHLORIDE]
- T/C (Mus musculus [20]): 123%
- T/C (Mus musculus [21]): 144%
- ΔTm (Nucleic Acid): 13.4 °C
- T/C (Mus musculus [22]): 130%
- T/C (Mus musculus [23]): 162%
- Augmentation (Rattus norvegicus): 100%
- T/C (Mus musculus [5]): 125%

- EC50 (L1210 [3]): 2 µM
- EC50 (L1210 [6]): 2.1 µM
Structure (SMILES): COc1cccc2c1C(=N)c1c(O)c3c(c(O)c1C2=O)C[C@@](O)(C(=O)CO)C[C@@H]3OC1CC(N)C(O)C(C)O1.Cl (stereo partly specified)
- T/C (Mus musculus [24]): 155%
- T/C (Mus musculus [25]): 132%
- ΔTm (Nucleic Acid): 6.9 °C
- T/C (Mus musculus [26]): 122%
- T/C (Mus musculus [27]): 173%
- Augmentation (Rattus norvegicus): 7.5%
